In paper PMC9389372 (RSC Advances, 2022):

Key:
Cytotoxicity, MTT assay = type: cell-based; conditions: mouse, NIH/3T3 mouse embryonic fibroblast cells
Method in brief: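 NIH/3T3 mouse embryonic fibroblasts, incubated according to the supplier's recommendation, were seeded at 1 × 10⁴ cells per well. Viability was read by MTT assay following the group's previously described standard procedure.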

[1] = target: human butyrylcholinesterase (Homo sapiens, UniProt P06276); test: BChE inhibition, modified Ellman's spectrophotometric method; type: biochemical
Chain of human butyrylcholinesterase (P06276 29-602): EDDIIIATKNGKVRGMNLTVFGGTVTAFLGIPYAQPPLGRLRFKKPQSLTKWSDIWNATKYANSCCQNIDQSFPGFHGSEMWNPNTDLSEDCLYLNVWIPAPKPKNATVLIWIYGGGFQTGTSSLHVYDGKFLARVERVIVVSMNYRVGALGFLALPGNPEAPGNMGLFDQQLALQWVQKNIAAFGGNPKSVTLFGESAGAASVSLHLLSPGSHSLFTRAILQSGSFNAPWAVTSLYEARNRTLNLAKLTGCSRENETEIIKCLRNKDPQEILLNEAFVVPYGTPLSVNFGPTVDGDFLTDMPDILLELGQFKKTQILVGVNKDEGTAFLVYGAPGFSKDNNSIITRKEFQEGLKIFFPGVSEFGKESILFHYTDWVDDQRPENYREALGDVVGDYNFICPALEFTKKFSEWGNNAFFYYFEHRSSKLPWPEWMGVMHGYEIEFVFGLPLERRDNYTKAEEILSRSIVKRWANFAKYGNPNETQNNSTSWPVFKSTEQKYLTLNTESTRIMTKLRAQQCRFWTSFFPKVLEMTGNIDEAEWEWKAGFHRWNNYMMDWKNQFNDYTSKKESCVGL

MAO-A = target: T1, MAO-A (Homo sapiens, UniProt P21397); test: MAO-A inhibition, in vitro fluorometric method; type: biochemical
T1 sequence (P21397 1-527): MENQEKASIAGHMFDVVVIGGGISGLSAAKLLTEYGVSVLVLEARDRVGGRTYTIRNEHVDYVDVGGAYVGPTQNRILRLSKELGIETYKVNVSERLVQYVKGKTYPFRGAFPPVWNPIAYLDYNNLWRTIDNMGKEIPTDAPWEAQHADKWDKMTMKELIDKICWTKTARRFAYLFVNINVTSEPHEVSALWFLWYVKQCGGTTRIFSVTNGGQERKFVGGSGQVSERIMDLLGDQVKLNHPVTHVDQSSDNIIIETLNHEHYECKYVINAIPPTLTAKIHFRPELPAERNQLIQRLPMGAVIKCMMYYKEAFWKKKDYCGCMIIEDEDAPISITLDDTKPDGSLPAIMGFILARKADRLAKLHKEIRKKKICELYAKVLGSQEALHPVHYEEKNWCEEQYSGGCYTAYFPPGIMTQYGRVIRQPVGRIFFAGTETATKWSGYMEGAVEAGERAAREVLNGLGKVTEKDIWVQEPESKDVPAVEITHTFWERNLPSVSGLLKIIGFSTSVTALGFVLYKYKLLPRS

beta amyloid 1–42 (Aβ42) = beta amyloid 1–42 (Aβ42) (Homo sapiens, UniProt P05067); test: fluorometric beta amyloid 1–42; type: biochemical; conditions: read-out: Percent inhibition of beta amyloid 1–42 (Aβ42) peptide aggregation
Chain of beta amyloid 1–42 (Aβ42) (P05067 672-713): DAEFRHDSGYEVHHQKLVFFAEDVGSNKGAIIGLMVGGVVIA

[2] = target: Human acetylcholinesterase (Homo sapiens, UniProt P22303); test: AChE inhibition, modified Ellman's spectrophotometric method; type: biochemical; conditions: read-out: AChE % inhibition, 10^−3 M
Chain of Human acetylcholinesterase (P22303 32-614): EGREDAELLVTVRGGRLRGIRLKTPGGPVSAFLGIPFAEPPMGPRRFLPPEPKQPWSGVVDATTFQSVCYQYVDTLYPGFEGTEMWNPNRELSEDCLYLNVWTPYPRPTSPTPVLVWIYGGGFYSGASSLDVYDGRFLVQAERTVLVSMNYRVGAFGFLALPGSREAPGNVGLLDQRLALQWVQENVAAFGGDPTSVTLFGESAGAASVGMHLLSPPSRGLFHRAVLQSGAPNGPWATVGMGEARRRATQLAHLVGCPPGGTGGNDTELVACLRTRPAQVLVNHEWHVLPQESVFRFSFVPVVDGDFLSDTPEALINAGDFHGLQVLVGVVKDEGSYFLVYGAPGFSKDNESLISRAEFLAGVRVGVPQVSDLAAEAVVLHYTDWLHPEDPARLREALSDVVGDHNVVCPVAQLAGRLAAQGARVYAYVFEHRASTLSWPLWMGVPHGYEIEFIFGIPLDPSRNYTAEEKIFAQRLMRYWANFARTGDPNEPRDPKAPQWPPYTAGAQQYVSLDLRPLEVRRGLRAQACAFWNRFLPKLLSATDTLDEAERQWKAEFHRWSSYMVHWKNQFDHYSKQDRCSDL

## CN(C)CCN1CCN(Cc2ccc(C(=O)Nc3nc4ccccc4s3)cc2)CC1 [4f, N-(Benzo[d]thiazol-2-yl)-4-((4-(2-(dimethylamino)ethyl)piperazine-1-yl)methyl)benzamide]
Cytotoxicity, MTT assay
  IC50: 72.9 ± 2.7 µM
[1]
  IC50: > 1000 µM
[1]; read-out: BChE % inhibition
  inhibition at 100 µM: 32.8 ± 0.6%
  inhibition at 1000 µM: 45.3 ± 0.9%
MAO-A
  IC50: > 100 µM
MAO-A; read-out: MAO-A % inhibition
  inhibition at 100 µM: 41.3 ± 0.9%
  inhibition at 1000 µM: 67.9 ± 1.1%
Beta amyloid 1–42 (Aβ42)
  inhibition at 0.01 µM: 58.6 ± 1.1%
  inhibition at 0.1 µM: 80.8 ± 2.1%
  inhibition at 1 µM: 90.6 ± 3.1%
  inhibition at 10 µM: 97.3 ± 3.2%
[2]
  inhibition at 1000 µM: 96.4 ± 1.4%
